Measured values reported in ChEMBL document CHEMBL1122273, “5-sulfamoylorthanilic acids, a sulfonamide series with salidiuretic activity” (J Med Chem, 1983).

Assays:
Rattus norvegicus [1] = species on record: Rattus norvegicus; experiment: Saluretic activity in the rat measured as concentration of chloride in urine; format: functional
Method in brief: (§1)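 Rats deprived of food 24 h, water ad libitum, dosed 50 mg/kg by stomach tube as suspension in 2% starch, no extra water load. Groups of three in diuresis funnels; urine over first 5 h collected. Na⁺ and K⁺ by flame photometry, Cl⁻ argentometrically; expressed as mequiv/kg.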

Rattus norvegicus [2] = species on record: Rattus norvegicus; experiment: Diuretic activity in the rats, determined by a modified Lipschitz test; format: functional, Urine
Method in brief: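 Modified Lipschitz test: rats deprived of water 24 h, grouped in threes of similar weight in diuresis funnels. Oral dose of 50 mg/kg, suspended in 2% starch solution, by stomach tube.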

Rattus norvegicus [3] = species on record: Rattus norvegicus; experiment: Saluretic activity in the rat measured as concentration of K+ in urine; format: functional; method in brief: as §1
Rattus norvegicus [4] = species on record: Rattus norvegicus; experiment: Saluretic activity in the rat measured as concentration of Na+ in urine; format: functional; method in brief: as §1

SMILES | Saluretic activity (Rattus norvegicus [1]) | Diuretic activity (Rattus norvegicus [2]) | Saluretic activity (Rattus norvegicus [3]) | Saluretic activity (Rattus norvegicus [4])
Cc1ccc(N(C)c2cc(NCc3ccco3)c(S(=O)(=O)[O-])cc2S(N)(=O)=O)cc1.[Na+] | 2.3 m equiv 5hr-1 kg-1 | 1.2 mL/kg | 1.9 m equiv 5hr-1 kg-1 | 1.6 m equiv 5hr-1 kg-1
Cc1ccccc1Nc1cc(NCc2ccco2)c(S(=O)(=O)[O-])cc1S(N)(=O)=O.[Na+] | 0.6 m equiv 5hr-1 kg-1 | 0.6 mL/kg | 1 m equiv 5hr-1 kg-1 | 0.7 m equiv 5hr-1 kg-1
NCc1ccco1.NS(=O)(=O)c1cc(S(=O)(=O)O)c(NCc2ccco2)cc1Cl | 7.2 m equiv 5hr-1 kg-1 | 3.2 mL/kg | 2.3 m equiv 5hr-1 kg-1 | 6.3 m equiv 5hr-1 kg-1
NS(=O)(=O)c1cc(S(=O)(=O)[O-])c(NCc2ccco2)cc1Oc1ccccc1.[K+] | 7.1 m equiv 5hr-1 kg-1 | 1.8 mL/kg | 1.5 m equiv 5hr-1 kg-1 | 5 m equiv 5hr-1 kg-1
NS(=O)(=O)c1cc(S(=O)(=O)[O-])c(Oc2ccccc2)cc1NCc1ccco1.[K+] | 0.8 m equiv 5hr-1 kg-1 | 0.8 mL/kg | 1 m equiv 5hr-1 kg-1 | 0.8 m equiv 5hr-1 kg-1
CCOCCNc1cc(Cl)c(S(N)(=O)=O)cc1S(=O)(=O)[O-].[Na+] | 0.2 m equiv 5hr-1 kg-1 | 0.4 mL/kg | 0.2 m equiv 5hr-1 kg-1 | 0.2 m equiv 5hr-1 kg-1
CNS(=O)(=O)c1cc(S(=O)(=O)[O-])c(NCc2ccco2)cc1N(C)c1ccccc1.[K+] | 1.8 m equiv 5hr-1 kg-1 | 1.3 mL/kg | 1.4 m equiv 5hr-1 kg-1 | 1.2 m equiv 5hr-1 kg-1
NS(=O)(=O)c1cc(S(=O)(=O)[O-])c(NCC2CCCO2)cc1Cl.[Na+] (stereo unspecified) | 0.5 m equiv 5hr-1 kg-1 | 0.4 mL/kg | 0.4 m equiv 5hr-1 kg-1 | 0.4 m equiv 5hr-1 kg-1
N.NS(=O)(=O)c1cc(S(=O)(=O)O)c(NCc2ccco2)cc1Oc1ccccc1 | 8.7 m equiv 5hr-1 kg-1 | 4.2 mL/kg | 2.4 m equiv 5hr-1 kg-1 | 6.6 m equiv 5hr-1 kg-1
CC(C)(C)S(=O)(=O)c1cc(NCc2ccco2)c(S(=O)(=O)[O-])cc1S(N)(=O)=O.[K+] | 4.3 m equiv 5hr-1 kg-1 | 2.5 mL/kg | 1.8 m equiv 5hr-1 kg-1 | 3.3 m equiv 5hr-1 kg-1
Cc1cccc(Oc2cc(NCc3ccco3)c(S(=O)(=O)[O-])cc2S(N)(=O)=O)c1.[K+] | 7.9 m equiv 5hr-1 kg-1 | 4.4 mL/kg | 2.2 m equiv 5hr-1 kg-1 | 6.7 m equiv 5hr-1 kg-1
CCN(c1ccccc1)c1cc(NCc2ccco2)c(S(=O)(=O)[O-])cc1S(N)(=O)=O.[Na+] | 0.3 m equiv 5hr-1 kg-1 | 0.8 mL/kg | 1 m equiv 5hr-1 kg-1 | 0.4 m equiv 5hr-1 kg-1
NC(N)=NC(=O)c1nc(Cl)c(N)nc1N.NS(=O)(=O)c1cc(S(=O)(=O)O)c(NCc2ccco2)cc1Oc1ccccc1 | 2.7 m equiv 5hr-1 kg-1 | 1.9 mL/kg | 0.3 m equiv 5hr-1 kg-1 | 3.7 m equiv 5hr-1 kg-1
C1CCC(NC2CCCCC2)CC1.NS(=O)(=O)c1cc(S(=O)(=O)O)c(NCc2ccco2)cc1Oc1ccccc1 | 0.8 m equiv 5hr-1 kg-1 | 0.9 mL/kg | 1 m equiv 5hr-1 kg-1 | 0.7 m equiv 5hr-1 kg-1
